The list is not random: actives were taken first. Their share in the collection is about 2%.
VIM-2 inhibitor: VIM-2 metallo-beta-lactamase inhibitors, primary screen, biochemical, epi-absorbance readout, Pseudomonas aeruginosa enzyme; AID 1527, 2009; inhibition, % at 5.6 µM; 290,000 tested, 0.89% active; purified VIM-2, nitrocefin hydrolysis, epi-absorbance fluorescence;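 active means inhibition above the mean of all tested compounds plus 3 SD, cutoff set per screening run, cut at about 7.5% in these data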;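 further: red hydrolysis product quenches plate fluorescence so inhibitors raise well fluorescence; 0% = enzyme with DMSO and 100% = DMSO without enzyme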
PLCb3 inh: human PLC-beta3 inhibitors, primary screen, biochemical, fluorescence | 1-phosphatidylinositol 4,5-bisphosphate phosphodiesterase beta-3 (Homo sapiens), Q01970 | 370,000 tested, 0.18% active | inhibition, % at 12.2 µM | AID 720704, 2013 | Purified PLC-beta3, fluorogenic substrate; in the data active means inhibition above about 11%;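 further: 0% = median of compound wells on plate and 100% = full blocker control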
Target sequence (Q01970 whole entry, looked up): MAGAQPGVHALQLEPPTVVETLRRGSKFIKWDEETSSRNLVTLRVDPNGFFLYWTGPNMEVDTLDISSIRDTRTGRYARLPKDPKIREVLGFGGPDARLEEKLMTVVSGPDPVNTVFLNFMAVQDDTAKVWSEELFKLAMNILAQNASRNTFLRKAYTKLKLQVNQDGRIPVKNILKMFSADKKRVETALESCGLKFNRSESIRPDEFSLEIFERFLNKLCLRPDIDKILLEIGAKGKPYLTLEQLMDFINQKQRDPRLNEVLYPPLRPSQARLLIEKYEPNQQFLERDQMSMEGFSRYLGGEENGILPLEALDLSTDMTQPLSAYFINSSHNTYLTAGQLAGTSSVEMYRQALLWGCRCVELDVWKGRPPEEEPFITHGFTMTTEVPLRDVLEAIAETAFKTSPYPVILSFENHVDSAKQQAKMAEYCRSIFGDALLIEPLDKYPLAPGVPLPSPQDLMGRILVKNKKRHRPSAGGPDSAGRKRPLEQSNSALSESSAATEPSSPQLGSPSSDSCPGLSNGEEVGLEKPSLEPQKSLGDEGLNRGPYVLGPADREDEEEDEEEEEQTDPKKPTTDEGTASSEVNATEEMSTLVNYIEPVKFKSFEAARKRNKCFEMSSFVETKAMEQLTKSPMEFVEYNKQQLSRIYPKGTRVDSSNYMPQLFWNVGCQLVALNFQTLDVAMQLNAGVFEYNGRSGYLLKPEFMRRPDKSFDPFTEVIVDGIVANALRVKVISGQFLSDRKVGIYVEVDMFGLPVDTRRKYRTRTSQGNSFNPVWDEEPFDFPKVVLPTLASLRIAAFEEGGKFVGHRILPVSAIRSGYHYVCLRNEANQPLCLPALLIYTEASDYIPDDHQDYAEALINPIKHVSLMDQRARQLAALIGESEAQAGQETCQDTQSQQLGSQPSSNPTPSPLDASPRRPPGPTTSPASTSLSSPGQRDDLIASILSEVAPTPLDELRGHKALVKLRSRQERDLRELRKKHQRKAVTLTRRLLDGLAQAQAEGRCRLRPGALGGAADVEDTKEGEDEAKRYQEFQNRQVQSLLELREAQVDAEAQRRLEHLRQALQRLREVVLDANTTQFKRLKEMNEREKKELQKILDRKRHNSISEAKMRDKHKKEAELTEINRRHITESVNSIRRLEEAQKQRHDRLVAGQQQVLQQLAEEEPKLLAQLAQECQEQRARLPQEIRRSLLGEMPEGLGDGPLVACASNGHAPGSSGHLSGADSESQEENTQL
PLCg1 inh: PLC-gamma1 enzyme inhibitors, primary screen, biochemical, fluorescence, purified enzyme; AID 720700, 2013; 370,000 tested, 0.84% active; fluorogenic substrate; 1-phosphatidylinositol 4,5-bisphosphate phosphodiesterase gamma-1 (Homo sapiens), P19174; inhibition, % at 12.2 µM
PvdQ inh: P. aeruginosa PvdQ acylase inhibitors, primary screen, biochemical, fluorescence, plate reader and imaging, single point; inhibition, % at 10 µM; 340,000 tested, 0.063% active; PvdQ acylase [Pseudomonas aeruginosa LESB58]; purified PvdQ acylase; in the data active means inhibition above about 30%, passing the limit was not always enough;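 further: 0% = vehicle neutral wells and 100% = reference inhibitor wells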
IMP-1 inh: IMP-1 metallo-beta-lactamase inhibitors, primary screen, biochemical, epi-absorbance readout, Pseudomonas aeruginosa enzyme | inhibition, % at 5.6 µM | AID 1556, 2009 | metallo-beta-lactamase IMP-1 (Pseudomonas aeruginosa) | purified IMP-1, nitrocefin hydrolysis, epi-absorbance fluorescence | 290,000 tested, 0.45% active;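 active means inhibition above the mean plus 3 SD of all compounds in the same screening run, cut at about 4.5% in these data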;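 further: 0% = IMP-1 with DMSO and 100% = DMSO wells lacking enzyme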
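System: purified IMP-1; amount: IMP-1 0.2 nM before substrate addition; compound: single dose, 5.6 µM; times: 25 °C, 15 min preincubation, 25 min reaction; signal: Epi-absorbance via hydrolysed-nitrocefin quenching of white-plate fluorescence, 480/530 nm, EDTA stop; benchmarks: DMSO with and without IMP-1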
PLCg1 ctr: PLC-gamma1 enzyme inhibitors, counter-screen for PLC-beta3 inhibitor project, biochemical, fluorescence. shares compounds with PLCg1 inh. 3,300 tested, 3.1% active. purified PLC-gamma1, fluorogenic substrate. AID 743258, 2014. inhibition, % at 12.3 µM
PLCb3 confirm: PLC-beta3 inhibitor confirmation, biochemical, fluorescence, purified enzyme | shares compounds with PLCg1 inh | 3,300 tested, 1% active | AID 743261, 2014 | inhibition, % at 12.3 µM | fluorogenic substrate fluorescence; in the data active means inhibition above about 11%
Starred values were filed as active, the others as inactive; . = no result shown. Unless noted, no stated cut-off is given here; in the data, active means inhibition above about 9.5%; inactive means the rest.

SMILES	VIM-2 inhibitor	PLCb3 inh	PLCg1 inh	PvdQ inh	IMP-1 inh	PLCg1 ctr	PLCb3 confirm
COc1cc(C(c2c(C)[nH][nH]c2=O)c2c(C)[nH][nH]c2=O)cc([N+](=O)[O-])c1O	-1	8	15*	-3	-3	3	0
CCCCCCCCN1C(=O)[C@@H](CC(=O)N2CCCC2)C[C@@]2(C(=O)OC)C1=C[C@H](C(C)C)O[C@@H]2C1CC1	.	4	-1	.	.	.	.
CCOC(=O)c1cnc2ccc(C)cc2c1NCCN1CCOCC1	4	0	11*	-15	0	-10	-4
Cn1cc(S(=O)(=O)c2ccccc2)c(=O)c2cc(Cl)ccc21	1	-6	2	2	1	.	.
CC1=NN(c2ccc(Cl)cc2)C(=O)C1	-3	8	13*	-6	-4	-6	-3
C#CCNC(=O)C[C@H]1C(=O)N(CCc2ccc(Cl)cc2)C2=CCCC[C@@]21C(=O)OCC	.	0	0	.	.	.	.
Cc1cccc(NC(=O)N2CCCC2C(=O)Nc2ccccc2)c1 (stereo unspecified)	-4	7	13*	-11	-1	-4	-4
Cc1nn(C)c(Oc2ccccc2)c1CCNC(=O)C(C)(C)C	-2	8	11*	-5	0	-4	1
COc1ccc(S(=O)(=O)N2CCCCCC2)cc1C(=O)N(C)CC(=O)Nc1ccccc1Cl	.	-1	-3	2	.	.	.
C=CCn1c(COc2ccc(C)cc2)nnc1SCc1ccc([N+](=O)[O-])cc1	.	-1	-1	.	.	.	.
CCN(CC)C(=O)CC[C@H]1CC[C@]2(CCCN(S(=O)(=O)c3ccccc3)C2)O1	.	2	-3	.	.	.	.
N#CCC(C(=O)c1cccnc1)c1ccccc1 (stereo unspecified)	.	11*	1	.	.	0	-6
CCc1ccc(Nc2n[n+](-c3ccccc3)c(-c3c(Cl)cccc3Cl)s2)cc1	0	6	5	-50	1	.	.
CC1(C)CC(C2N3CC4(C)CN2CC(C)(C3)C4=O)CCO1 (stereo unspecified)	0	0	13*	-5	-2	-6	-2
CCN(CC(=O)NCc1cccs1)S(=O)(=O)c1cc(NC(C)=O)ccc1OC	.	-10	9.6*	3	.	-4	-6
O=C(CCNC(=O)c1ccccc1)NCCc1ccc(Cl)cc1	-1	0	9.6*	-10	-3	-5	-4
CC(=O)N1CCC(N(C(=O)Nc2ccc(C)c(C)c2)C2CCCC2)CC1	0	12*	4	7	-2	-8	-13
Cc1ccccc1C(=O)NC1CCN(Cc2nnnn2C2CCCC2)CC1	-1	3	14*	3	-8	12*	5
CCOc1ccc2c(c1)ncn2Cc1ccccc1	0	2	1	-14	-1	.	.
CS(=O)(=O)N(CC(=O)Nc1cccc(Cl)c1Cl)c1ccccc1	-2	-2	2	-2	-3	.	.
COc1ccc(CNC(=O)C(C)Cc2ccccc2)cc1O (stereo unspecified)	-2	7	12*	2	-3	-5	-3
CCc1ccc(OC)c(S(=O)(=O)Nc2ccc(Cc3ccncc3)cc2)c1	-2	-4	14*	-13	0	-1	0
Cc1ccc(/C=C/C(=O)O)cc1S(=O)(=O)Nc1ccccc1C(=O)O	-1	9	11*	-11	-1	5	2
COC(=O)[C@]12C[C@H](CC(=O)NCc3ccccc3)C(=O)N(Cc3ccccc3)C1=C[C@H](C1CCCC1)O[C@@H]2C	.	2	0	.	.	.	.
Cc1ccccc1-n1c(SC(C)C(N)=O)nnc1-c1cccnc1 (stereo unspecified)	-2	2	11*	-1	-1	-2	1

Compound activity from PubChem BioAssay.
